Here are results for 10 compounds from ChEMBL document CHEMBL1124089, “Binaltorphimine-related bivalent ligands and their kappa opioid receptor antagonist selectivity” (J Med Chem, 1988).

As usually defined, the IC50 is the concentration at which inhibition is half-maximal. The low end stands for inhibition by little substance, the high end for a need for much substance.

Experiment [1] has as its target Delta-type opioid receptor (Mus musculus) (UniProt P32300). In words: Ratio of IC50 DADLE and antagonist binding to delta opioid receptor; Not calculated.
Experiment [2] concerns the target T1, Opioid receptor (mu and kappa) (Cavia porcellus) (UniProt P41144+P97266). The experiment in a line: Ratio of IC50 ethylketazocine and antagonist binding to opioid receptor. Format: protein assay.
The nature of experiment [3]: Ratio of IC50 morphine and antagonist binding to opioid receptor.
Experiment [4] concerns the target Delta-type opioid receptor (Mus musculus, UniProt P32300). The experiment in a line: Agonistic activity in mouse vas deferens. Format: functional, tissue-based.
Experiment [5] addresses T2, Opioid receptor (mu and kappa) (Cavia porcellus, UniProt P41144+P97266). In words: Agonistic activity in guinea pig ileal longitudinal muscle. Format: functional, tissue-based, Muscle tissue.
Experiment [6] addresses Delta-type opioid receptor (Mus musculus) (UniProt P32300). The experiment in a line: Ratio of IC50 DADLE and antagonist binding to delta opioid receptor.
The target is the same in experiment [7]. In words: Antagonistic activity for Opioid receptor delta 1 in mouse vas deferens at 200 nM. Format: functional, tissue-based.
Experiment [8] addresses Mu-type opioid receptor (Cavia porcellus) (UniProt P97266). In words: Antagonistic activity for Opioid receptor mu 1 in guinea pig ileal longitudinal muscle at 200 nM. Format: functional.
For experiment [9], the target named is Kappa-type opioid receptor (Cavia porcellus) (UniProt P41144). In words: Antagonistic activity for Opioid receptor kappa 1 in guinea pig ileal longitudinal muscle at 200 nM. Format: functional.
Experiment [10] can be described thus: Ratio of antagonistic activity for delta and kappa receptors. Format: functional. The gist of the method: (§1)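 Selectivity ratios mu/kappa and delta/kappa calculated from Ke values; Ke = [antagonist]/(IC50 ratio − 1), using ethylketazocine (kappa) and morphine (mu) in GPI and DADLE (delta) in MVD.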
Experiment [11] has as its target T1, Opioid receptor (mu and kappa) (Cavia porcellus). In words: Ratio of antagonistic activity for mu and kappa receptors. Format: functional. The gist of the method:
as §1

For experiment [12], the target named is Kappa-type opioid receptor (Cavia porcellus) (UniProt P41144). In words: Antagonistic activity for Opioid receptor kappa 1 of guinea pig ileal longitudinal muscle at 100 nM. Format: functional.
Experiment [13] concerns the target Delta-type opioid receptor (Mus musculus) (UniProt P32300). The conditions noted are these: Vas deferens, 200 nM.
The target of experiment [14] is Mu-type opioid receptor (Cavia porcellus) (UniProt P97266). To be noted: 20 nM.
The target is the same in experiment [15]. The conditions noted are these: 100 nM.
The target in experiment [16] is Delta-type opioid receptor (Mus musculus) (UniProt P32300). The conditions noted are these: Vas deferens, 20 nM.
Experiment [17] has the same target. In words: Antagonistic activity for Opioid receptor delta 1 in mouse vas deferens preparation at 100 nM. Format: functional.
The target of experiment [18] is Mu-type opioid receptor (Cavia porcellus) (UniProt P97266). In words: Antagonistic activity for Opioid receptor mu 1 in guinea pig ileal longitudinal muscle at 100 nM. Format: functional.
The target of experiment [19] is Kappa-type opioid receptor (Cavia porcellus) (UniProt P41144). The experiment in a line: Antagonistic activity for Opioid receptor kappa 1 in guinea pig ileal longitudinal muscle at 20 nM. Format: functional.
Experiment [20] concerns the target T2, Opioid receptor (mu and kappa). In words: Agonistic activity in guinea pig ileal longitudinal muscle after beta-FNA (200 nM) 60 min treatment. Format: functional, tissue-based, Muscle tissue. The gist of the method: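 GPI pretreated with beta-FNA so that functional mu receptors are absent; agonist IC50 determined in this tissue and compared with IC50 in untreated GPI.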

Sequence of Mu-type opioid receptor (Cavia porcellus) (P97266 whole entry): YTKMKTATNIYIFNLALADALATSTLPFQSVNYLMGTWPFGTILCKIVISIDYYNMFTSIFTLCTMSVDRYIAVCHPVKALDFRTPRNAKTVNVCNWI
Sequence of Delta-type opioid receptor (Mus musculus) (P32300 whole entry): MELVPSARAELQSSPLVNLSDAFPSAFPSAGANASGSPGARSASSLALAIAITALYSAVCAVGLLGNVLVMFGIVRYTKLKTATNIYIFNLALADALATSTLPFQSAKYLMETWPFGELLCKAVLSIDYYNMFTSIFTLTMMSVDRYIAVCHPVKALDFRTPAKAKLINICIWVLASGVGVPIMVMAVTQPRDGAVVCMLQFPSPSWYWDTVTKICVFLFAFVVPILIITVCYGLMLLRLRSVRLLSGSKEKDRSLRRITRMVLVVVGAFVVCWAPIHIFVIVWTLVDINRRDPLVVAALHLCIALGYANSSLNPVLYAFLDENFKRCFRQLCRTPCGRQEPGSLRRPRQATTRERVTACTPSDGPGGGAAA
Sequence of Delta-type opioid receptor (P32300 whole entry): as above
Sequence of Kappa-type opioid receptor (Cavia porcellus) (P41144 whole entry): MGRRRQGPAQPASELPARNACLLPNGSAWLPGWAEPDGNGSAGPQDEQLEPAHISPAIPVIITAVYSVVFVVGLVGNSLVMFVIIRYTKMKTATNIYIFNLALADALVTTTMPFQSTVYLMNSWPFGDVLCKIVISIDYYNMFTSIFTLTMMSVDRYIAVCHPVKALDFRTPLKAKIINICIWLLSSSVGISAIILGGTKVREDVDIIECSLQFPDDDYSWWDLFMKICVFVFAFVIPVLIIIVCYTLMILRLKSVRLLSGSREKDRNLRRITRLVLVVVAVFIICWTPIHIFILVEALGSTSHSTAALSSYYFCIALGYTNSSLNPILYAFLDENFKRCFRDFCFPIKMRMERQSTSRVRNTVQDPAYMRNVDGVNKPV
T1 sequence (P41144 whole entry, looked up): as the sequence (P41144 whole entry) above
T1 sequence (P97266 whole entry, looked up): as the sequence (P97266 whole entry) above

For the compound `CC(=O)Oc1ccc2c3c1O[C@H]1c4[nH]c5c(c4C[C@@]4(OC(C)=O)[C@@H](C2)N(CC2CC2)CC[C@]314)C[C@@]1(OC(C)=O)[C@H]2Cc3ccc(OC(C)=O)c4c3[C@@]1(CCN2CC1CC1)[C@H]5O4`, the Ratio in [1] is 1.4; in experiment [2], 1.6; in experiment [3] it was 1.2.

Turning to `COc1ccc2c3c1O[C@H]1c4[nH]c5c(c4C[C@H]4[C@@H](C2)N(C)CC[C@]314)C[C@H]1[C@H]2Cc3ccc(OC)c4c3[C@@]1(CCN2C)[C@H]5O4`, the IC50 is 1000 nM in experiment [4] and 330 nM in experiment [5]. Besides, the Ratio in experiment [6] turned out to be 0.93; in experiment [2], 0.43; in experiment [3], 0.51.

As for `CN1CC[C@]23c4c5ccc(O)c4O[C@H]2c2[nH]c4c(c2C[C@H]3[C@H]1C5)C[C@H]1[C@H]2Cc3ccc(O)c5c3[C@@]1(CCN2C)[C@H]4O5`, the figures for the IC50 in experiment [4] and in experiment [5] were 52 nM and 53 nM, respectively. The Ratio in experiment [6] is 0.85; in experiment [2], 0.79; in experiment [3], 0.68.

For the compound `COc1ccc2c3c1O[C@H]1c4[nH]c5c(c4C[C@@]4(O)[C@@H](C2)N(CC2CC2)CC[C@]314)C[C@@]1(O)[C@H]2Cc3ccc(O)c4c3[C@@]1(CCN2CC1CC1)[C@H]5O4`, the Ke in experiment [7] came to 45 nM; in experiment [8] it was 38 nM; in [9] it was 1.3 nM. Moreover, the results for the Ratio in [6], in [2] and in experiment [3] were 5.4, 153 and 6.3, respectively. Besides, the Selectivity ratio in experiment [10] was determined as 35; in experiment [11], 29.

`Oc1ccc2c3c1O[C@H]1c4[nH]c5c(c4C[C@@]4(O)[C@@H](C2)N(CC2CC2)CC[C@]314)C[C@@]1(O)[C@H]2Cc3ccc(O)c4c3[C@@]1(CCN2CC1CC1)[C@H]5O4`: the Ke in [12] stood at 0.41 nM; in experiment [13] it was 20 nM; in experiment [14], 13 nM. Moreover, the results for the Ratio in [6], in [2] and in experiment [3] were 2, 49.1 and 2.6, respectively. For the same compound, the Selectivity ratio is 49 in experiment [10] and 32 in [11].

For the compound `Cn1c2c(c3c1[C@@H]1Oc4c(O)ccc5c4[C@@]14CCN(CC1CC1)[C@H](C5)[C@]4(O)C3)C[C@@]1(O)[C@H]3Cc4ccc(O)c5c4[C@@]1(CCN3CC1CC1)[C@H]2O5`, the values for the Ke in experiment [12], in [15] and in experiment [16] were 0.14 nM, 11 nM and 5.7 nM, respectively. Moreover, the Ratio in [6] came out at 4.5; in experiment [2] it was 148; in experiment [3], 2.8. For the same compound, the Selectivity ratio in experiment [10] was 41; in experiment [11] it was 79.

Take `Oc1ccc2c3c1O[C@H]1c4[nH]ccc4C[C@@]4(O)[C@@H](C2)N(CC2CC2)CC[C@]314`: the Ke in experiment [17] is 3.2 nM; in experiment [18] it was 0.65 nM; in experiment [12], 2.1 nM. The Ratio in [6] is 32.3; in [2], 49.5; in experiment [3], 155. Also, the Selectivity ratio was found to be 1.5 in experiment [10] and 0.3 in [11].

`COc1ccc2c3c1O[C@H]1c4[nH]c5c(c4C[C@@]4(O)[C@@H](C2)N(CC2CC2)CC[C@]314)C[C@@]1(O)[C@H]2Cc3ccc(OC)c4c3[C@@]1(CCN2CC1CC1)[C@H]5O4` returned a Ke in experiment [19] of 7.1 nM. The Ratio in experiment [6] came out at 0.6; in [2], 3.8; in experiment [3], 0.8.

For `CC(=O)O[C@@]12Cc3c([nH]c4c3C[C@@]3(OC(C)=O)[C@H]5Cc6ccc(O)c7c6[C@@]3(CCN5CC3CC3)[C@H]4O7)[C@@H]3Oc4c(O)ccc5c4[C@@]31CCN(CC1CC1)[C@@H]2C5`, the figures for the Ke in experiment [17], in experiment [18] and in [12] were 12 nM, 42 nM and 0.38 nM, respectively. In addition, the Ratio in experiment [6] came to 9.2; in [2], 261; in [3] it was 3.4. Also, the Selectivity ratio is 32 in experiment [10] and 111 in [11].

Turning to `CN1CC[C@]23c4c5ccc(O)c4O[C@H]2c2[nH]c4c(c2C[C@@]3(O)[C@H]1C5)C[C@@]1(O)[C@H]2Cc3ccc(O)c5c3[C@@]1(CCN2C)[C@H]4O5`, the IC50 in experiment [4] worked out at 170 nM; in [5], 250 nM; in [20], 2630 nM. For the same compound, the Ratio in [6] was 1.1; in experiment [2] it was 1.6; in experiment [3], 0.88.
